From ChEMBL document CHEMBL4732169, “Design and synthesis of mycobacterial pks13 inhibitors: Conformationally rigid tetracyclic molecules” (Eur J Med Chem, 2021)
Converted amounts (≈) assume the structure as drawn.

Tests used:
[1] = test system: Mycobacterium tuberculosis; experiment: Antitubercular activity against Mycobacterium tuberculosis H37Rv assessed as bacterial growth inhibition incubated for 4 days by MABA assay; type: functional; details: time 4 day
[2] = test system: Mycobacterium tuberculosis; experiment: Binding affinity to wild type Mycobacterium tuberculosis Pks13-TE expressed in Escherichia coli BL21(DE3)pLysS assessed as change in melting temperature at protein to compound molar ratio of 1:5 incubated for 30 mins by nanoDSF assay
Summary of the method: (§1)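 Recombinant N-Mbp-His-tagged Pks13-TE domain of Mtb Pks13 (Rv3800c), expressed in E. coli BL21(DE3)pLysS after 0.5 mM IPTG induction and purified to >95%. Protein was incubated with compound (stock in DMSO) in 100 mM NaCl, 20 mM Tris-HCl pH 8.0 for 30 min, with a DMSO blank. nanoDSF ramp 30–90 °C at 2 °C/min, read as the F350/F330 ratio. Tm shift averaged from three measurements.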

[3] = test system: Mycobacterium tuberculosis; experiment: Binding affinity to wild type Mycobacterium tuberculosis Pks13-TE expressed in Escherichia coli BL21(DE3)pLysS assessed as change in melting temperature at protein to compound molar ratio of 1:10 incubated for 30 mins by nanoDSF assay; summary of the method: as §1
[4] = test system: Mycobacterium tuberculosis; experiment: Antitubercular activity against drug susceptible Mycobacterium tuberculosis V4207 by MABA assay; type: functional
Summary of the method: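 Microplate alamar blue assay (MABA) against each Mtb strain, either H37Rv or a clinical isolate (drug-susceptible, MDR or XDR). MIC taken as the lowest concentration giving at least 90% reduction of the bacterial growth signal. Each value is the average of three individual measurements.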

[5] = test system: Vero; experiment: Cytotoxicity against African green monkey Vero cells incubated for 72 hrs in DEME medium; type: cell-based; details: Chlorocebus sabaeus
[6] = test system: Mycobacterium tuberculosis; experiment: Inhibition of Mycobacterium tuberculosis Pks13-TE using 4-MUH as substrate by measuring fluorescence product for every 10 mins for 60 mins
Summary of the method: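 Pks13-TE thioesterase activity measured with the fluorogenic substrate 4-methylumbelliferyl heptanoate at 20 µM final, in 0.1 M Tris-HCl pH 7.0. Compound was serially diluted from 20 µM down to about 0.0195 µM, or DMSO was added. Points were run in triplicate and averaged to build concentration-response curves for IC50.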

[7] = test system: Escherichia coli; experiment: Antibacterial activity against Escherichia coli AB1157 assessed as inhibition of bacterial growth measured after 18 hrs by two fold serial dilution method; type: functional
Summary of the method: (§2)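 Bacteria grown overnight at 37 °C in TSB without antibiotics. Compound in DMSO was serially diluted two-fold to final […] and mixed with an equal volume of bacteria. MIC was read after 18 h at 37 °C; three experiments per condition.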

[8] = test system: Bacillus subtilis; experiment: Antibacterial activity against Bacillus subtilis168 assessed as inhibition of bacterial growth measured after 18 hrs by two fold serial dilution method; type: functional; details: subsp. subtilis str. 168; summary of the method: as §2
[9] = Selective index, ratio of CC50 for African green monkey Vero cells to IC50 for Mycobacterium tuberculosis H37Rv
Summary of the method: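 Vero (African green monkey kidney) cytotoxicity measured by alamar blue assay to give IC50. SI calculated as IC50(Vero)/MIC(H37Rv).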

[10] = test system: Escherichia coli; experiment: Antibacterial activity against Escherichia coli DH5-alpha assessed as inhibition of bacterial growth measured after 18 hrs by two fold serial dilution method; type: functional; summary of the method: as §2
[11] = test system: Staphylococcus aureus; experiment: Antibacterial activity against Staphylococcus aureus Newman assessed as inhibition of bacterial growth measured after 18 hrs by two fold serial dilution method; type: functional; summary of the method: as §2
[12] = test system: Mycobacterium tuberculosis; experiment: Potency index, ratio of MIC for TAM16 to MICfor test compound for antitubercular activity against Mycobacterium tuberculosis H37Rv assessed as bacterial growth inhibition incubated for 4 days by MABA assay; type: functional; details: time 4 day

## CCOC(=O)c1c(-c2ccccc2)[nH]c2ccc(O)c(CN3CCCCC3)c12
[1]
  MIC=<90: >32 µg/mL

## O=c1oc2ccccc2c2[nH]c3ccc(O)c(CN4CCCCC4)c3c12
[2]
  ΔTm: 0.8 °C
[3]
  ΔTm: 3.1 °C
[1]
  MIC=<90: 32 µg/mL (≈ 91.8 µM)

## CO[C@H]1/C=C/O[C@@]2(C)Oc3c(C)c(O)c4c(O)c(c(/C=N/N5CCN(C)CC5)c(O)c4c3C2=O)NC(=O)/C(C)=C\C=C\[C@H](C)[C@H](O)[C@@H](C)[C@@H](O)[C@@H](C)[C@H](OC(C)=O)[C@@H]1C [RIFAMPIN]
[4]
  MIC=<90: 0.0625 µg/mL (≈ 0.0759 µM)

## O=c1oc2ccccc2c2oc3ccc(O)c(CN4CCCCC4)c3c12
[1]
  MIC=<90: 0.125 µg/mL (≈ 0.358 µM)

## C[C@H]1COc2c(N3CCN(C)CC3)c(F)cc3c(=O)c(C(=O)O)cn1c23.C[C@H]1COc2c(N3CCN(C)CC3)c(F)cc3c(=O)c(C(=O)O)cn1c23.O [LEVOFLOXACIN]
[4]
  MIC=<90: 0.125 µg/mL

## CC1COc2c(N3CCN(C)CC3)c(F)cc3c(=O)c(C(=O)O)cn1c23 (stereo not drawn) [OFLOXACIN]
[4]
  MIC=<90: 0.5 µg/mL (≈ 1.38 µM)

## CCNC(=O)c1c(-c2ccc(F)cc2)oc2ccc(O)c(CN3CCCCC3)c12
[1]
  MIC=<90: 4 µg/mL (≈ 10.1 µM)

## CCNC(=O)c1c(-c2ccc(OC)cc2)oc2ccc(O)c(CN3CCCCC3)c12
[1]
  MIC=<90: 2 µg/mL (≈ 4.9 µM)

## COc1ccc2oc3c4ccccc4oc(=O)c3c2c1C(=O)N1CCCCC1
[1]
  MIC=<90: >64 µg/mL

## CNC(=O)c1c(-c2ccc(O)cc2)oc2ccc(O)c(CN3CCCCC3)c12
[1]
  MIC=<90: 0.0313 µg/mL (≈ 0.0823 µM)

## O=c1[nH]c2cc(O)ccc2c2oc3ccc(O)c(CN4CCCCC4)c3c12
[5]
  IC50: 4 µg/mL (≈ 11 µM)
[6]
  INH: 0.58 µM
[4]
  MIC=<90: 0.0313 µg/mL (≈ 0.0859 µM)
[2]
  ΔTm: 7.5 °C
[7]
  MIC: > 25 µg/mL
[8]
  MIC: > 25 µg/mL
[3]
  ΔTm: 9.4 °C
[9]
  Ratio CC50/IC50: 64
[1]
  MIC=<90: 0.0313 µg/mL (≈ 0.0859 µM)
[10]
  MIC: > 25 µg/mL
[11]
  MIC: > 25 µg/mL

## O=c1[nH]c2ccccc2c2oc3ccc(O)c(CN4CCCCC4)c3c12
[2]
  ΔTm: 9.6 °C
[3]
  ΔTm: 10.2 °C
[1]
  MIC=<90: 0.25 µg/mL (≈ 0.718 µM)

## O=c1oc2ccccc2c2oc3cc(Br)c(O)c(CN4CCCCC4)c3c12
[1]
  MIC=<90: >64 µg/mL

## O=c1oc2ccccc2c2sc3ccc(O)c(CN4CCCCC4)c3c12
[2]
  ΔTm: 7.9 °C
[3]
  ΔTm: 9.1 °C
[1]
  MIC=<90: 1 µg/mL (≈ 2.74 µM)

## CN(C)[C@@H]1C(O)=C(C(N)=O)C(=O)[C@@]2(O)C(O)=C3C(=O)c4c(O)cccc4[C@@](C)(O)[C@H]3C[C@@H]12 [TETRACYCLINE]
[7]
  MIC: 1.56 µg/mL (≈ 3.51 µM)
[8]
  MIC: > 25 µg/mL
[10]
  MIC: 0.78 µg/mL (≈ 1.76 µM)
[11]
  MIC: 0.2 µg/mL (≈ 0.45 µM)

## COc1ccc2[nH]c(=O)c3c(oc4ccc(O)c(CN5CCCCC5)c43)c2c1
[1]
  MIC=<90: 4 µg/mL (≈ 10.6 µM)

## CN[C@H](CC(C)C)C(=O)N[C@H]1C(=O)N[C@@H](CC(N)=O)C(=O)N[C@H]2C(=O)N[C@H]3C(=O)N[C@H](C(=O)N[C@H](C(=O)O)c4cc(O)cc(O)c4-c4cc3ccc4O)[C@H](O)c3ccc(c(Cl)c3)Oc3cc2cc(c3O[C@@H]2O[C@H](CO)[C@@H](O)[C@H](O)[C@H]2O[C@H]2C[C@](C)(N)[C@H](O)[C@H](C)O2)Oc2ccc(cc2Cl)[C@H]1O [VANCOMYCIN]
[7]
  MIC: > 25 µg/mL
[8]
  MIC: > 25 µg/mL
[10]
  MIC: > 25 µg/mL
[11]
  MIC: 0.39 µg/mL (≈ 0.269 µM)

## COc1ccc2c(c1)[nH]c(=O)c1c2oc2ccc(O)c(CN3CCCCC3)c21
[5]
  IC50: 64 µg/mL (≈ 169 µM)
[2]
  ΔTm: 8.7 °C
[3]
  ΔTm: 9 °C
[9]
  Ratio CC50/IC50: 256
[1]
  MIC=<90: 0.25 µg/mL (≈ 0.661 µM)

## O=c1[nH]c2cc(Cl)ccc2c2oc3ccc(O)c(CN4CCCCC4)c3c12
[5]
  IC50: 32 µg/mL (≈ 83.6 µM)
[9]
  Ratio CC50/IC50: 64
[1]
  MIC=<90: 0.5 µg/mL (≈ 1.31 µM)

## NC[C@H]1O[C@H](O[C@H]2[C@H](O)[C@@H](O[C@H]3O[C@H](CO)[C@@H](O)[C@H](N)[C@H]3O)[C@H](N)C[C@@H]2N)[C@H](O)[C@@H](O)[C@@H]1O [KANAMYCIN]
[4]
  MIC=<90: 2 µg/mL (≈ 4.13 µM)
[7]
  MIC: 9.39 µg/mL (≈ 19.4 µM)
[8]
  MIC: 9.39 µg/mL (≈ 19.4 µM)
[10]
  MIC: 2.34 µg/mL (≈ 4.83 µM)
[11]
  MIC: 2.34 µg/mL (≈ 4.83 µM)

## NNC(=O)c1ccncc1 [ISONIAZID]
[4]
  MIC=<90: 0.04 µg/mL (≈ 0.292 µM)

## COc1cc2c(cc1C(=O)N1CCCCC1)oc1c3ccccc3oc(=O)c21
[1]
  MIC=<90: >64 µg/mL

## CCOC(=O)c1c(-c2ccccc2)oc2ccc(OC)c(C(=O)N3CCCCC3)c12
[1]
  MIC=<90: >64 µg/mL

## O=c1oc2cc(O)ccc2c2oc3ccc(O)c(CN4CCCCC4)c3c12
[1]
  MIC=<90: 0.0039 µg/mL (≈ 0.0107 µM)
[12]
  Ratio: 8

## O=c1[nH]c2cc(Br)ccc2c2oc3ccc(O)c(CN4CCCCC4)c3c12
[5]
  IC50: 64 µg/mL (≈ 150 µM)
[9]
  Ratio CC50/IC50: 128
[1]
  MIC=<90: 0.5 µg/mL (≈ 1.17 µM)

## O=c1[nH]c2ccc(Cl)cc2c2oc3ccc(O)c(CN4CCCCC4)c3c12
[1]
  MIC=<90: 1 µg/mL (≈ 2.61 µM)

## CCNC(=O)c1c(-c2ccccc2)oc2ccc(O)c(CN3CCCCC3)c12
[1]
  MIC=<90: 4 µg/mL (≈ 10.6 µM)

## O=c1[nH]c2c(Cl)cccc2c2oc3ccc(O)c(CN4CCCCC4)c3c12
[1]
  MIC=<90: 1 µg/mL (≈ 2.61 µM)

## O=c1[nH]c2ccc(O)cc2c2oc3ccc(O)c(CN4CCCCC4)c3c12
[5]
  IC50: 16 µg/mL (≈ 43.9 µM)
[2]
  ΔTm: 7.4 °C
[3]
  ΔTm: 8.5 °C
[9]
  Ratio CC50/IC50: 16
[1]
  MIC=<90: 1 µg/mL (≈ 2.74 µM)

## CCOC(=O)c1c(-c2ccccc2)sc2ccc(O)c(CN3CCCCC3)c12
[2]
  ΔTm: 3.2 °C
[3]
  ΔTm: 3.3 °C
[1]
  MIC=<90: 16 µg/mL (≈ 40.5 µM)

## O=c1[nH]c2c(F)cccc2c2oc3ccc(O)c(CN4CCCCC4)c3c12
[1]
  MIC=<90: 0.5 µg/mL (≈ 1.36 µM)

## O=c1[nH]c2ccc(F)cc2c2oc3ccc(O)c(CN4CCCCC4)c3c12
[5]
  IC50: 16 µg/mL (≈ 43.7 µM)
[9]
  Ratio CC50/IC50: 16
[1]
  MIC=<90: 1 µg/mL (≈ 2.73 µM)

## CCOC(=O)c1c(-c2ccccc2)oc2cc(Br)c(O)c(CN3CCCCC3)c12
[1]
  MIC=<90: 32 µg/mL (≈ 69.8 µM)

## CCOC(=O)c1c(-c2ccccc2)oc2cc(C(=O)N3CCCCC3)c(OC)cc12
[1]
  MIC=<90: >64 µg/mL

## CCOC(=O)c1c(-c2ccccc2)oc2ccc(O)c(CN3CCCCC3)c12
[6]
  INH: 4.6 µM
[1]
  MIC=<90: 2 µg/mL (≈ 5.27 µM)

## O=c1[nH]c2ccc(Br)cc2c2oc3ccc(O)c(CN4CCCCC4)c3c12
[1]
  MIC=<90: 32 µg/mL (≈ 74.9 µM)

## O=c1[nH]c2cc(F)ccc2c2oc3ccc(O)c(CN4CCCCC4)c3c12
[5]
  IC50: 16 µg/mL (≈ 43.7 µM)
[9]
  Ratio CC50/IC50: 32
[1]
  MIC=<90: 0.5 µg/mL (≈ 1.36 µM)
